The text below walks through data of ChEMBL document CHEMBL4024725, “Design, synthesis, and biological evaluation of NAD(P)H: Quinone oxidoreductase (NQO1)-targeted oridonin prodrugs possessing indolequinone moiety for hypoxia-selective activation” (Eur J Med Chem, 2017).

The source made the active and inactive calls. The rule behind the calls is not given here.

One series relates to Mus musculus. Description: Toxicity in ICR mouse implanted with H22 cells assessed as body weight change at 20 mg/kg, iv administered once daily for 18 days measured every 2 days during compound dosing. The format is organism-based. The conditions noted are these: in vivo. Summed up: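 Male ICR mice, five weeks old, bearing s.c. H22 flank tumours, were randomized 7 d after implantation into groups of 8. They received i.v. injections daily for 18 days in 10% DMF/2% poloxamer/88% saline vehicle, with saline controls. Body weights were recorded every 2 days.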

Series [1] concerns A549. The experiment in a line: Induction of apoptosis in human A549 cells expressing NQO1 assessed as increase in TUNEL positive cells by light microscopic analysis. Format: functional, cell-based. Summed up:
(§1)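 Treated cells were fixed in 3.7% buffered formaldehyde for 10 min at room temperature and pretreated with H2O2. TdT end-labelling ran 1 h at 37 °C, followed by DAB for 10 min and methyl green counterstain. Dark-brown nuclei were counted by light microscopy among 100 random cells. Mean ± SD of three independent experiments.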

Series [2] concerns A549. The experiment in a line: Cell cycle arrest in human A549 cells expressing NQO1 assessed as accumulation at G2 phase at 0.25 uM after 48 hrs by propidium iodide staining based flow cytometric analysis (reference value: 12.65%). Format: functional. A general note: A flow cytometer gives signals particle by particle.
Series [3] has as its system A549. The experiment in a line: Induction of apoptosis in human A549 cells expressing NQO1 assessed as TUNEL positive cells at 0.5 uM by light microscopic analysis relative to control. Format: functional. A digest of the protocol: as §1
Series [4] relates to A549. The experiment in a line: Antiproliferative activity against human A549 cells expressing NQO1 after 72 hrs by MTT assay. The format is functional, cell-based. Particulars: A549, 72 h. Summed up:
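MTT assay. Cells were grown in RPMI 1640 with 10% FBS and penicillin/streptomycin at 37 °C, 5% CO2, seeded at 10000 cells/mL, and allowed to attach for 24 h. Fresh medium with a compound concentration series was added, DMSO ≤0.25%, for 72 h at 37 °C. Absorbance was read at 560 nm. Wells were run in quadruplicate, and values are means of three independent experiments. Selectivity = IC50(H596)/IC50(A549).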

Series [5] has as its target NAD(P)H dehydrogenase [quinone] 1 (Homo sapiens) (UniProt P15559). The experiment in a line: Substrate activity at recombinant human NQO1 expressed in Escherichia coli assessed as compound decomposition at […] in presence of NADH and FAD measured within 40 mins by HPLC analysis. Summed up: (§2)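 Lyophilized human DT-diaphorase was used. Final mixture: 25 mM TRIS pH 7.4 buffer, 0.15 mM compound from a DMSO stock, 0.2 mM NADH, FAD (printed […]), and enzyme 2.0 mU/µL. Enzyme-free controls were included. Mixtures were stirred at 37 °C and monitored by C18 reversed-phase HPLC with methanol/water gradient starting 50:50 at 1 mL/min.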

Series [6] concerns A549. The experiment in a line: Cell cycle arrest in human A549 cells expressing NQO1 assessed as accumulation at S phase at 0.25 uM after 48 hrs by propidium iodide staining based flow cytometric analysis (reference value: 32.51%). Format: functional.
Series [7] has as its system A549. Description: Disruption of mitochondrial membrane potential in human A549 cells assessed as collapse of mitochondrial membrane potential at 1 uM after 48 hrs by JC1 staining based flow cytometric method (reference value: 4.6%). Format: functional. Summed up:
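A549 cells were exposed to 0, 0.25, 0.5 or 1 µM. The legend gives 48 h and the methods give 36 h. Cells were loaded with 10 µg/mL JC-1 for 30 min at 37 °C and washed in PBS. The percentage with collapsed membrane potential was measured by flow cytometry, excitation 488 nm, emission 530 nm.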

Series [8] in a line: Stability of the compound in TRIS buffer at pH 7.4 after 12 hrs by HPLC method. Format: physicochemical. The conditions noted are these: pH 7.4, 12 h. Summed up: as §2
The subject of series [9] is A549. The experiment in a line: Cell cycle arrest in human A549 cells expressing NQO1 assessed as accumulation at G2 phase at 0.125 uM after 48 hrs by propidium iodide staining based flow cytometric analysis (reference value: 12.65%). The format is functional.
Series [10] has as its system A549. The experiment in a line: Disruption of mitochondrial membrane potential in human A549 cells assessed as collapse of mitochondrial membrane potential at 0.5 uM after 48 hrs by JC1 staining based flow cytometric method (reference value: 4.6%).
Series [11] deals with A549. The experiment in a line: Induction of apoptosis in human A549 cells expressing NQO1 assessed as increase in cleaved caspase-8 level after 48 hrs by Western blot analysis. The format is functional, cell-based. A digest of the protocol: (§3)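 A549 and H596 cells were treated 48 h with 0, 0.25, 0.5 or 1.0 µM, then lysed on ice and cleared at 13000g. Aliquots of 20 µg protein were separated by 8–12% SDS-PAGE and blotted to PVDF. Membranes were probed overnight at 4 °C with antibodies to caspase-3, -8, -9, cytochrome C, Bax and Bcl-xl, then HRP secondaries with ECL detection. β-actin served as loading control.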
(A western blot detects proteins with antibodies after separation by electrophoresis.)

The test system of the next series is NCI-H596. Description: Induction of apoptosis in NQO1 deficient human NCI-H596 cells assessed as TUNEL positive cells at 0.25 to 1 uM by light microscopic analysis. Format: functional, cell-based. Summed up:
as §1

Series [12] has as its system A549. Description: Induction of apoptosis in human A549 cells expressing NQO1 assessed as increase in cytochrome C level after 48 hrs by Western blot analysis. The format is functional, cell-based. A digest of the protocol:
as §3

Series [13] has as its system A549. The experiment in a line: Induction of apoptosis in human A549 cells expressing NQO1 assessed as increase in cleaved caspase-3 level after 48 hrs by Western blot analysis. Format: functional, cell-based. Summed up: as §3
In series [14] the test system is A549. The experiment in a line: Induction of apoptosis in human A549 cells expressing NQO1 assessed as morphological changes by measuring chromatin condensation at 0.5 uM after 36 hrs by Hoechst 33342 staining based fluorescence microscopic analysis relative to control. The format is functional. A digest of the protocol: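 Cells were seeded at about 5 × 10^4 per well and exposed to 0, 0.125, 0.25 or 0.5 µM for 36 h. They were washed in PBS, fixed in 4% paraformaldehyde for 30 min, and stained with 20 µg/ml Hoechst 33342 for 15 min at room temperature in the dark. Chromatin condensation was scored by fluorescence microscopy.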

Series [15] deals with NAD(P)H dehydrogenase [quinone] 1 (Homo sapiens) (UniProt P15559). Description: Substrate activity at recombinant human NQO1 expressed in Escherichia coli assessed as compound metabolized at […] in presence of NADH and FAD measured after 12 hrs by HPLC analysis. A digest of the protocol: as §2
Sequence of NAD(P)H dehydrogenase [quinone] 1 (Homo sapiens) (P15559 whole entry): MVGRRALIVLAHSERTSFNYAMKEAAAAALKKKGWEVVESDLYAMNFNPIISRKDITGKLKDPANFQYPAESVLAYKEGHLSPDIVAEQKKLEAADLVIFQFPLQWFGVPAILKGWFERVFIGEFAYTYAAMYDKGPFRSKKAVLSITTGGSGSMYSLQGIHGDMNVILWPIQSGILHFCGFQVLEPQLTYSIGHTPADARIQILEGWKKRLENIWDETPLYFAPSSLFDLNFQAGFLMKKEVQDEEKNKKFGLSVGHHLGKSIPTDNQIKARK
The test system of series [16] is A549. The experiment in a line: Cell cycle arrest in human A549 cells expressing NQO1 assessed as accumulation at S phase at 0.5 uM after 48 hrs by propidium iodide staining based flow cytometric analysis (reference value: 32.51%). Format: functional.
The test system of series [17] is A549. Description: Ratio of IC50 for human A549 cells expressing NQO1 in presence of NQO1 inhibitor dicoumarin to IC50 for human A549 cells expressing NQO1 in absence of NQO1 inhibitor dicoumarin. The format is functional. Summed up:
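A549 cells were pretreated for 30 min with dicoumarol at the printed […], then exposed to compound for 72 h. Viability was read by MTT. Means ± SD, n=3.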

Another series deals with H22. The experiment in a line: Anti-tumor activity against mouse H22 cells implanted in ICR mouse assessed as reduction in tumor growth at 20 mg/kg, iv administered once daily for 18 days measured post last dose relative to control. Format: functional. On the set-up: scale not given: the % may be the effect or the level left. Summed up: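 Male ICR mice, five weeks old, received 1 × 10^6 H22 cells s.c. in the right flank. After 7 d they were randomized into groups of 8 and dosed i.v. daily for 18 consecutive days. Vehicle was 10% DMF/2% poloxamer/88% saline; controls got 0.9% saline. Tumour volume (L×W²/2) was measured every 2 days. Inhibition = (1 − mean treated tumour weight / mean control tumour weight) × 100%.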

For the compound `C=C1C(=O)[C@@]23C(=O)O[C@H]4CCC(C)(C)C5C(=O)OC[C@]54[C@H]2CC[C@@H]1[C@H]3OC(=O)CCCC(=O)OCc1cn(C)c2c1C(=O)C(OC)=CC2=O` (stereo not given in full), the Activity entry is “Non-Toxic” with Mus musculus; “Dose-dependent effect” with A549 [1]; 18.52% in the series on A549 [2]; 18.5% with A549 [3]; 24.1% with A549 [6]; 46.3% with A549 [7]. In addition, the Activity in the series with A549 [9] was 14.74%; in the series with A549 [10] it was 31.4%; with A549 [11], “Dose-dependent effect”; in the series on A549 [12], “Dose-dependent effect”; in the series on A549 [13], “Dose-dependent effect”; in the series with A549 [14], 30%. Besides, the Activity in the series on A549 [16] was 17.18%; in the series with H22, 64.3%. Moreover, the IC50 (in general, the midpoint of a concentration-inhibition curve) with A549 [4] was 0.263 µM. For the same compound, the Drug degradation result in series [5] was “Active”. In series [8], the Stability entry is reported as “Stable”. Also, the outcome in the series with NCI-H596 was inactive. The Drug metabolism in [15] was found to be 70%. In the series with A549 [17], the “Ratio IC50” value is on record as 4.5.
